The list is not random: actives were taken first. Their share in the collection is about 27%.
Rev-RRE block – inhibitors of HIV-1 Rev-RRE RNA interaction; P05866; Rev peptide-RRE RNA binding, FRET; inhibition, % at 8 µM; 97,000 tested, 0.79% active;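 active means inhibition above the screen-wide mean plus 3 SD, cut at about 35% in these data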;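 further: 0% = median DMSO wells and 100% = median Neomycin B control wells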
Target sequence (P05866 whole entry, looked up): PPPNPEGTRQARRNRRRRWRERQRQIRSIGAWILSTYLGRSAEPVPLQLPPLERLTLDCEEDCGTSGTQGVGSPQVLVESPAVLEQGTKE
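Test system: Cy5-tagged RRE RNA duplex with fluorescein-tagged Rev peptide | Read-out: % inhibition of FRET ratio versus controls | Probe or stimulus: Labelled Rev peptide | Incubation: 5 min RNA-compound premix plus 15 min binding step, 25 °C | Technique: FRET fluorescence readout | Benchmarks: DMSO low control, neomycin B high control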
Cav3 T inh – human Cav3.2 channel inhibition, primary screen. B-score at 10 µM. AID 449739. 100,000 tested, 4% active. O95180. Cav3.2-expressing cells, Fluo-4 calcium fluorescence FDSS; hits give low values;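 active means single-dose well whose peak fluorescence ratio is a statistical outlier from its plate by either plate-standardised score or position-corrected B-score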
CYP2C9 inhib – inhibitors of human CYP2C9; P11712; CYP2C9 Supersomes, luciferin-H conversion, luminescence; inhibition, % at 5 µM; 96,000 tested, 20% active;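 active means blocking of liver enzyme CYP2C9 beyond about 50% at 5 µM, limit read from the data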
Target sequence (P11712 whole entry, looked up): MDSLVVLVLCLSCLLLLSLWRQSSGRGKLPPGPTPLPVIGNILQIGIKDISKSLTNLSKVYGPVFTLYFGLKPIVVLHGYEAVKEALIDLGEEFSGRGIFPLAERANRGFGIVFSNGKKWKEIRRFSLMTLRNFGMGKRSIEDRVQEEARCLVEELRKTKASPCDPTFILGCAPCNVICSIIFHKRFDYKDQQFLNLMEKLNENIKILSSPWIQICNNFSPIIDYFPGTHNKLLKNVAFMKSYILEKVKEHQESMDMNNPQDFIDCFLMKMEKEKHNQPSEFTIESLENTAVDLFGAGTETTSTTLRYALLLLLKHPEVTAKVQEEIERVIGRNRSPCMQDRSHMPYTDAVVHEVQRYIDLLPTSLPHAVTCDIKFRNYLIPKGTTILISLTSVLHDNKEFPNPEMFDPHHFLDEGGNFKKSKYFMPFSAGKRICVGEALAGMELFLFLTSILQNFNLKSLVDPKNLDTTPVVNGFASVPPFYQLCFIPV
CYP2C9 act – increases human cytochrome P450 2C9 activity; 96,000 tested, 1.4% active; recombinant CYP2C9, luciferin-H conversion, luminescence; hits give high values; factor 1 = untreated enzyme, 0 = blocked; activation factor at 5 µM; P11712; AID 1024;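 active means activation factor of 2 or more for CYP2C9 at a 5 µM dose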;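 further: 0 = sulfaphenazole-blocked wells and 1 = vehicle-only wells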
CYP2C19 activ – cytochrome P450 2C19 (human) activation | P33261 | recombinant CYP2C19, luciferin-H EGE luminescence; hits give high values; 0 = fully inhibited enzyme, 1 = untreated enzyme | activation factor at 5 µM | 96,000 tested, under 10 active | AID 1025;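 active means activation factor of at least 2 at 5 µM in the primary screen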;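 further: 0 = wells with 2.5 mM tranylcypromine and 1 = vehicle-only wells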
CYP2C19 inhib – inhibitors of human CYP2C19 | P33261 | CYP2C19 Supersomes, luciferin-H EGE luminescence, 30 min | inhibition, % at 5 µM | 96,000 tested, 21% active | AID 778;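 active means CYP2C19 inhibition above a set limit at 5 µM in the primary screen, cut at about 50% in these data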;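 further: plate controls were negative control wells for no effect and 2.5 mM tranylcypromine positive control for full effect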
The depositor's hits bear a star; / = not tested or not shown.

SMILES	Rev-RRE block	Cav3 T inh	CYP2C9 inhib	CYP2C9 act	CYP2C19 activ	CYP2C19 inhib
CCOc1ccc(/C(O)=C2/C(=O)C(=O)N(c3nc(C)c(C)s3)C2c2ccco2)cc1 (configuration not stated)	7	-5.7*	81*	0.2	0.5	46
Cc1ccc(C(=O)CCNc2cccc(Br)c2)o1	4	-2	16	0.8	0.4	62*
CCOc1ccccc1NC(=O)N1CCCC1C(=O)Nc1nnc(CC)s1 (configuration not stated)	7	-0.096	7	0.9	0.9	6
Cc1nnc(SCc2nnc(-c3ccccc3Br)o2)n1-c1ccccc1	9	1.1	-96	2*	0.2	82*
CN(C)c1nc(SCc2ccc(Cl)cc2)nc2c1CCCC2	12	0.44	86*	0.1	0.3	69*
COc1cc(NC(=O)c2ccnnc2)cc(C(=O)Nc2cccc(C(F)(F)F)c2)c1	/	0.088	/	/	/	/
CC(c1ccco1)N(C(=O)C12CC3CC(CC(C)(C3)C1)C2)c1ccccn1 (configuration not stated)	12	-1.1	23	0.8	0.6	42
O=C(CSCC(=O)Nc1nccs1)Nc1ccccc1	6	0.25	19	0.8	0.8	24
COc1cccc(=O)c2c(C)n(C)c(C)c12	9	-0.056	9	0.9	1	-1
O=C(Nc1ccc(Cl)cc1)c1cccs1	3	0.00044	-4	1	0.8	20
CCn1c(SCC(=O)Nc2cc(OC)c(OC)c(OC)c2)nnc1-c1cccs1	3	0.52	52*	0.5	0.8	19
Cc1[nH]c2ccc(C(=O)O)cc2c1C	6	2	19	0.8	0	99*
COc1ccc(C2C3=C(CC(C)(C)CC3=O)Oc3ncn(Cc4ccccc4)c(=N)c32)cc1 (configuration not stated)	19	-0.83	45	0.6	0.8	25
COc1cccc(N2CCN(c3ncnc4c3[nH]c3ccccc34)CC2C)c1 (configuration not stated)	/	-5.9*	/	/	/	/
CCS(=O)(=O)N1CCN(c2ccc([N+](=O)[O-])c(NC(C)c3ccccc3)c2)CC1 (configuration not stated)	8	/	66*	0.3	0.5	51*
C/C(=N\NC(=O)c1ccc(Br)cc1)C1C(=O)c2ccccc2C1=O	2	-4.2*	33	0.7	1.1	-9
Cc1c(C(=O)NC(C)CN2CCCCC2)oc2ccccc12 (configuration not stated)	2	0.56	-2	1	1	3
Cc1cccc(NC(=O)c2nc[nH]c2C(=O)N[C@@H](CC(C)C)C(=O)OC(C)(C)C)c1	/	1.1	/	/	/	/
CSCCC(NS(=O)(=O)c1ccc(Cl)cc1)C(=O)OCC(=O)NC1CC1 (configuration not stated)	2	-0.23	4	1	0.8	18
COc1cccc(CNC(=O)C2CCCN(S(=O)(=O)c3cnc[nH]3)C2)c1 (configuration not stated)	4	1.2	77*	0.2	0.1	92*
COc1ccc(/C=C2\CCCC(C(=O)C(F)(F)F)=C2O)cc1	16	-2.5	82*	0.2	1.1	-14
C[C@H](NC(=O)c1[nH]cnc1C(=O)Nc1ccc(CNC(=O)OC(C)(C)C)cc1)C(=O)OC(C)(C)C	/	0.66	/	/	/	/
COc1ccc(-c2nnc(NC(=O)c3ccc(S(=O)(=O)N4CCCc5ccccc54)cc3)o2)cc1	6	/	54*	0.5	1	-1
O=c1[nH]cnc2ccccc12	/	0.81	/	/	/	/
CCC(=O)NC(=S)Nc1ccc(NC(=O)COc2ccc(Cl)cc2Cl)cc1	-1	-0.9	9	0.9	0.7	28
SMILES	Rev-RRE block	Cav3 T inh	CYP2C9 inhib	CYP2C9 act	CYP2C19 activ	CYP2C19 inhib
COc1cc(O)c2c(c1)OC(C)(C)CC2=O	5	0.053	-8	1.1	1	5
CC(=O)OC(C(=O)Nc1ccccc1C)C(OC(C)=O)C(OC(C)=O)C(OC(C)=O)C(=O)Nc1ccccc1C (configuration not stated)	7	/	/	/	/	/
O=C1CNC(=O)N1CC(=O)N1CCCc2ccccc21	2	1.1	-8	1.1	1	-2
COc1ccc(N(CC(=O)Nc2ccc(C)c(C)c2)S(=O)(=O)c2c(C)n[nH]c2C)cc1	10	/	72*	0.3	0.2	82*
CCOc1ccc(S(=O)(=O)NCCSCc2ccco2)cc1	13	-1.5	-3	1	0.6	42
CCOc1ccc(Cc2c(Cl)nc(N)nc2Cl)cc1	4	-1.8	-4	1	0.5	53*
O=C(c1ccc(CNc2c(N3CCOCC3)c(=O)c2=O)cc1)N1CC=C(c2ccccc2)CC1	/	0.43	59*	0.4	0.6	43
N#C/C(=C\c1ccc(-c2cccc(Cl)c2)o1)C(=O)Nc1cccc2cccnc12	10	-0.87	-26	1.3	1	-2
C=C1N(c2ccc(Cl)cc2)C(=O)OC1(C)C	22	0.64	27	0.7	0.4	58*
Nc1c(C(=O)NCc2ccc3c(c2)OCO3)nnn1-c1ccc(OC(F)(F)F)cc1	13	-1.1	22	0.8	0.9	6
CSc1cc(C)n(-c2ccccc2)c(=S)c1C(C)=O	7	/	-2	1	0.9	14
COc1ccc2c(c1)nc(N)n2Cc1ccccc1	-1	0.33	10	0.9	0.1	85*
CC(C)c1ccccc1NC(=O)c1cccc(NC(=O)c2ccccc2)c1	18	-4.8	69*	0.3	0.8	22
CCOc1ccc(NC(=O)NCCCn2c(C)nc3cc(C)c(C)cc32)cc1	-7	-0.7	81*	0.2	0.6	35
CCN(CCNC(=O)Nc1ccc(Cl)cc1)c1ccccc1	-1	-2.1	26	0.7	0.4	59*
O=C1CC(C(=O)Nc2ccc(C(=O)O)cc2)C(c2ccccc2)O1 (configuration not stated)	6	0.13	3	1	1.1	-9
Cc1ccc2oc(=O)n(CCOc3ccccc3Cl)c2c1	15	-0.051	-8	1.1	1.1	-5
O=C(COC(=O)c1cc(S(=O)(=O)N2CCCCC2)ccc1N1CCOCC1)NC1CCCCC1	0	-0.33	44	0.6	0.7	32
COc1ccc(Nc2nc3c(c(=O)n(C)c(=O)n3C)n2CCO)cc1	/	-0.15	59*	0.4	1	3
CCOc1ccc(C2C(C(=O)C3CC3)N3C=C(C#N)C=CC3C2(C#N)C#N)cc1 (configuration not stated)	48*	0.85	33	0.7	0.9	6
COc1ccc(-n2cnc3cc(NCc4cccs4)ccc32)cc1	3	/	33	0.7	0.5	46
Cc1nc2cc(NC(=O)N3CCN(c4ccccn4)CC3)ccc2o1	4	0.67	8	0.9	1	-3

Source: PubChem BioAssay
